Experimental data published in ChEMBL document CHEMBL5344453, “Selective Recognition of c-KIT 1 G-Quadruplex by Structural Tuning of Heteroaromatic Scaffolds and Side Chains” (ACS Med Chem Lett, 2024).
Activity calls are given as the source filed them. The rule behind the calls is not given here.

Assays:
Quadruplex DNA [1] = assay: Stabilization of G-quadruplex c-KIT1 5-FAM-GGGAGGGCGCTGGGAGGAGGG-TAMRA-3 (unknown origin) assessed as change in melting temperature at 1 uM incubated for 1 hr in dark condition by FRET-based melting assay; format: nucleic-acid assay
In short: (§1)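 FRET melting of dual-fluorophore-tagged oligonucleotides (200 nM) in 60 mM potassium cacodylate buffer, pH 7.4, with ligand at 1 μM; ΔTm taken against the ligand-free oligonucleotide Tm as control.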

Quadruplex DNA [2] = assay: Stabilization of G-quadruplex c-MYC 5-FAM-TGGGGAGGGTGGGGAGGGTGGGGAAGG-TAMRA- 3 (unknown origin) assessed as change in melting temperature at 1 uM incubated for 1 hr in dark condition by FRET-based melting assay; format: nucleic-acid assay; in short: as §1
Quadruplex DNA [3] = assay: Stabilization of G-quadruplex c-KIT2 5-FAM-GGGCGGGCGCGAGGGAGGGG-TAMRA-3 (unknown origin) assessed as change in melting temperature at 1 uM incubated for 1 hr in dark condition by FRET-based melting assay; format: nucleic-acid assay; in short: as §1
Quadruplex DNA [4] = assay: Stabilization of G-quadruplex BCL2 5-FAM-AGGGGCGGGCGCGGGAGGAAGGGGGCGGGAGCGGGGCTG-TAMRA-3 (unknown origin) assessed as change in melting temperature at 1 uM incubated for 1 hr in dark condition by FRET-based melting assay; format: nucleic-acid assay; in short: as §1
Quadruplex DNA [5] = assay: Stabilization of G-quadruplex VEGF 5-FAM-CGGGGCGGGCCGGGGGCGGGGT-TAMRA-3 (unknown origin) assessed as change in melting temperature at 1 uM incubated for 1 hr in dark condition by FRET-based melting assay; format: nucleic-acid assay; in short: as §1
Quadruplex DNA [6] = assay: Stabilization of G-quadruplex h-TELO 5-FAM-TTGGGTTAGGGTTAGGGTTAGGGA-TAMRA-3 (unknown origin) assessed as change in melting temperature at 1 uM incubated for 1 hr in dark condition by FRET-based melting assay; format: nucleic-acid assay; in short: as §1
Quadruplex DNA [7] = assay: Stabilization of calf thymus […] ds DNA 5-FAM-CAATCGGATCGAATTCGATCCGATTG-TAMRA-3 assessed as change in melting temperature at 1 uM incubated for 1 hr in dark condition by FRET-based melting assay; format: nucleic-acid assay; conditions: Bos taurus; in short: as §1
Quadruplex DNA [8] = assay: Stabilization of fluorophore tagged G-quadruplex c-KIT1 (unknown origin) assessed as change in melting temperature in presence of 0 to 100 equiv calf thymus DNA at 1 uM incubated for 1 hr in dark condition by competitive FRET-based melting assay; format: nucleic-acid assay
In short: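 Competitive FRET melting with fluorophore-labeled c-KIT 1 G-quadruplex and 1 μM ligand. Unlabeled calf thymus DNA was added at 0, 1, 5, 10, 50 and 100 molar equivalents over the labeled DNA, and ΔTm was monitored.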

K562 [9] = assay: Cytotoxicity against human c-KIT-positive K562 cells assessed as cell viability measured after 24 hrs by XTT formazan assay; format: functional, cell-based; conditions: K562, 24 h
MCF7 = assay: Cytotoxicity against human MCF7 cells assessed as cell viability measured after 24 hrs by XTT formazan assay; format: functional, cell-based; conditions: MCF7, 24 h
[10] = Cytotoxicity against HEK293 cells assessed as cell viability measured after 24 hrs by XTT formazan assay; format: toxicity, cell-based; conditions: human
[11] = Induction of cell permeation in human c-KIT-positive K562 cell membrane assessed as fold increase in (G- quadruplex/antibody complex) BG4 foci at 5.5 uM measured after 24 hrs by immunofluorescence assay; format: functional
In short: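 K562 cells were treated with ligand (3 or 5.5 μM) and immunostained with G4-specific antibody BG4. Nuclear BG4 foci were counted by confocal microscopy and expressed relative to untreated cells.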

K562 [12] = assay: Attenuation of proto-oncogene expression in human c-KIT-positive K562 cells assessed as reduction in c-KIT oncogene expression at 5.5 uM measured after 24 hrs by qRT-PCR analysis relative to control; format: functional
In short: (§2)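 K562 cells treated 24 h at two doses per ligand (3 and 6 μM, 5.5 and 11 μM; positive control 2 and 4 μM). c-KIT, c-MYC and BCL-2 mRNA measured by qRT-PCR and normalized to housekeeping gene 18s, relative to untreated control.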

K562 [13] = assay: Attenuation of proto-oncogene expression in human c-KIT-positive K562 cells assessed as reduction in c-KIT oncogene expression at 11 uM measured after 24 hrs by qRT-PCR analysis relative to control; format: functional; in short: as §2
[14] = Effect on proto-oncogene expression in human c-KIT-positive K562 cells assessed as upregulation in c-MYC oncogene expression at 5.5 uM measured after 24 hrs by qRT-PCR analysis relative to control; format: functional; in short: as §2
[15] = Effect on proto-oncogene expression in human c-KIT-positive K562 cells assessed as upregulation in c-MYC oncogene expression at 11 uM measured after 24 hrs by qRT-PCR analysis relative to control; format: functional; in short: as §2
[16] = Effect on proto-oncogene expression in human c-KIT-positive K562 cells assessed as upregulation in BCL-2 oncogene expression at 5.5 uM measured after 24 hrs by qRT-PCR analysis relative to control; format: functional; in short: as §2
[17] = Effect on proto-oncogene expression in human c-KIT-positive K562 cells assessed as down regulation in BCL-2 oncogene expression at 11 uM measured after 24 hrs by qRT-PCR analysis relative to control; format: functional; in short: as §2
[18] = Reduction of c-KIT oncogene expression in human K562 cells transfected with c-KIT plasmid construct assessed as reduction in luciferase expression at 5.5 uM measured after 36 hrs by luciferase reporter assay; format: functional
In short: (§3)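 K562 cells were transfected with luciferase plasmids carrying the c-KIT, c-MYC or BCL-2 promoter G4. They were then treated with ligand (3 and 6 μM or 5.5 and 11 μM), and relative luciferase expression was measured.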

[19] = Reduction of c-KIT oncogene expression in human K562 cells transfected with c-KIT plasmid construct assessed as reduction in luciferase expression at 11 uM measured after 36 hrs by luciferase reporter assay; format: functional; in short: as §3
[20] = Reduction of c-MYC oncogene expression in human K562 cells transfected with c-MYC plasmid construct assessed as reduction in luciferase expression at 5.5 uM measured after 36 hrs by luciferase reporter assay; format: functional
In short: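 Promoter luciferase reporter: K562 cells transfected with a c-MYC promoter G4-containing luciferase-expressing plasmid, then ligand-treated at two doses each (3 and 6 μM, or 5.5 and 11 μM); read-out as relative luciferase expression, reported as percent reduction.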

[21] = Reduction of c-MYC oncogene expression in human K562 cells transfected with c-MYC plasmid construct assessed as reduction in luciferase expression at 11 uM measured after 36 hrs by luciferase reporter assay; format: functional; in short: as §3
[22] = Reduction of BCL-2 oncogene expression in human K562 cells transfected with BCL-2 plasmid construct assessed as reduction in luciferase expression at 5.5 uM measured after 36 hrs by luciferase reporter assay; format: functional; in short: as §3
[23] = Reduction of BCL-2 oncogene expression in human K562 cells transfected with BCL-2 plasmid construct assessed as reduction in luciferase expression at 11 uM measured after 36 hrs by luciferase reporter assay; format: functional; in short: as §3
[24] = Reduction of c-KIT protein expression in human K562 cells at 5.5 uM measured after 24 hrs by Western blotting analysis relative to control; format: functional
In short: (§4)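 K562 cells were treated with ligand (3 and 6 μM or 5.5 and 11 μM). c-KIT protein was measured by Western blot with GAPDH as the housekeeping reference, relative to control.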

[25] = Reduction of c-KIT protein expression in human K562 cells at 11 uM measured after 24 hrs by Western blotting analysis relative to control; format: functional; conditions: K562, read-out: INH; in short: as §4
K562 [26] = assay: Induction of cell cycle arrest in human K562 cells assessed as accumulation at G0/G1 phase at 5.5 to 11 uM incubated for 24 hrs by propidium iodide based assay; format: functional; conditions: dose 5.5-11 µM
In short: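 K562 cells were treated with ligand (3 and 6 μM or 5.5 and 11 μM) and stained with propidium iodide. The fraction of cells in each cell-cycle phase was determined by flow cytometry.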

K562 [27] = assay: Induction of apoptosis in human K562 cells assessed as apoptosis at 5.5 uM incubated for 24 hrs by FITC-Annexin V and PI analysis; format: functional
In short: (§5)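 K562 cells were treated with ligand (3 and 6 μM or 5.5 and 11 μM) and dual-stained with annexin V and PI. Early and late apoptotic populations were quantified by flow cytometry dot plot analysis.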

K562 [28] = assay: Induction of apoptosis in human K562 cells assessed as apoptosis at 11 uM incubated for 24 hrs by FITC-Annexin V and PI analysis; format: functional; in short: as §5

ΔTm (Quadruplex DNA [1]): < 3 °C
ΔTm (Quadruplex DNA [2]): < 3 °C
ΔTm (Quadruplex DNA [3]): < 3 °C
ΔTm (Quadruplex DNA [4]): < 3 °C
ΔTm (Quadruplex DNA [5]): < 3 °C
ΔTm (Quadruplex DNA [6]): < 3 °C
ΔTm (Quadruplex DNA [7]): < 3 °C
Activity (Quadruplex DNA [8]): Active
Structure (SMILES): CN(C)CCCNC(=O)c1ccc(-n2cc(-c3ccc4oc5ccccc5c4c3)nn2)cc1
IC50 (K562 [9]): 11.7 µM
IC50 (MCF7): ≥ 19 µM
IC50 at 24 h [10]: ≥ 50 µM
fold change (FC) [11]: 1.8
inhibition at 5.5 µM (K562 [12]): > 1%
inhibition at 11 µM (K562 [13]): 3%
Activity [14]: 23%
Activity [15]: 31%
Activity [16]: 8%
Activity [17]: 5%
inhibition at 5.5 µM [18]: 3.3%
inhibition at 11 µM [19]: 7.6%
inhibition at 5.5 µM [20]: 6.2%
inhibition at 11 µM [21]: 10.1%
inhibition at 5.5 µM [22]: 9.5%
inhibition at 11 µM [23]: 14%
inhibition at 5.5 µM [24]: 7.8%
inhibition at 11 µM [25]: -15.8%
Activity (K562 [26]): inactive
Activity (K562 [27]): 1%
Activity (K562 [28]): 11%
